Test results reported in ChEMBL document CHEMBL1134271 (J Med Chem, 2001).
One block for each compound: values may come before it.

Legend:
Endothelin-1 receptor [1] = target: T1, Endothelin-1 receptor (Rattus norvegicus, UniProt P26684); assay: Binding affinity against endothelin A receptor in MMQ cells in rat; type: cell-based
T1 sequence (P26684 whole entry): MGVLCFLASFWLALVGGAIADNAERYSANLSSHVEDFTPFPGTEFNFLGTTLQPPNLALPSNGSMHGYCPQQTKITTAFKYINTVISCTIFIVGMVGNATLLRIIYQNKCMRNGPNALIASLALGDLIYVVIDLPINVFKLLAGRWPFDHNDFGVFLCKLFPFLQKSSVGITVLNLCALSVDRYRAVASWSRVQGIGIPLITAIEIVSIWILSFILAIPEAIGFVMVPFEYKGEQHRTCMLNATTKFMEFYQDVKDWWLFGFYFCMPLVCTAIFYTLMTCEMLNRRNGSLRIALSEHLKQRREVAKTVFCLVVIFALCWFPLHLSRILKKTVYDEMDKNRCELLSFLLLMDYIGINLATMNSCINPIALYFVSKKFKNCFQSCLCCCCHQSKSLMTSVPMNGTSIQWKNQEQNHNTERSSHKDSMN

[2] = Compound was evaluated for pharmacokinetic data, area under curve (AUC); type: ADME
How it was run: (§1)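 Rats (n = 3) were given 10 mg/kg by oral gavage. Plasma drug concentration was followed over time and compared with the intravenous time course. Oral half-life, Cmax, AUC and oral bioavailability were derived from these profiles.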

[3] = Compound was evaluated for pharmacokinetic data, Cmax; type: ADME, organism-based; settings: in vivo; how it was run: as §1
[4] = (§2) Compound was evaluated for bioavailability; type: ADME, organism-based; settings: eutheria, in vivo; how it was run: as §1
[5] = Compound was evaluated for half life period when administered orally; type: ADME, organism-based; settings: in vivo, po; how it was run: as §1
[6] = target: T2, Endothelin receptor type B (Homo sapiens, UniProt P24530); assay: Binding affinity against human endothelin B receptor in CHO cells; type: cell-based
T2 sequence (P24530 whole entry): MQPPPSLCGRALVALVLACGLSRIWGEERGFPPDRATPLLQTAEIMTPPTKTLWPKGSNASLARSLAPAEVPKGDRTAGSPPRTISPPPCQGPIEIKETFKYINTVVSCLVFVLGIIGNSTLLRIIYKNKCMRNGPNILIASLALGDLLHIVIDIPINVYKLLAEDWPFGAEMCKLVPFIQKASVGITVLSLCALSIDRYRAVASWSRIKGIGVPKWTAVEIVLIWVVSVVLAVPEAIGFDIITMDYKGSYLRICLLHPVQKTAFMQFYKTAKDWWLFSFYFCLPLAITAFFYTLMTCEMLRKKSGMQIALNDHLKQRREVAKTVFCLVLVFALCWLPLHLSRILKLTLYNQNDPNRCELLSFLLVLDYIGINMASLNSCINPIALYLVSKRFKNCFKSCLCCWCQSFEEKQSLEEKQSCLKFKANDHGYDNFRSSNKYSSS
How it was run: (§3)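 Human ET-A and ET-B receptors expressed in CHO cells, run as a second binding assay alongside the rat/porcine screen. IC50 was derived from radioligand displacement: [125I]ET-1 for ET-A and [125I]ET-3 for ET-B.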

[7] = as §2; type: ADME, organism-based; settings: eutheria, in vivo; remark: listed apart in the source
How it was run: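 Rats received the drug by intravenous injection (5 mg/kg) and by oral gavage (10 mg/kg), three rats per route. Plasma drug levels were followed over time. Oral bioavailability (F) was derived by comparing plasma exposure after oral dosing with that after iv dosing.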

[8] = Compound was evaluated for half-life period when administered intravenously; type: ADME, organism-based; settings: in vivo, iv
How it was run: (§4)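 Rats were dosed by intravenous injection at 5 mg/kg. Plasma drug levels were followed over time, and half-life was derived from the iv time course.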

Endothelin-1 receptor [9] = target: T3, Endothelin-1 receptor (Homo sapiens, UniProt P25101); assay: Binding affinity against human Endothelin A receptor; how it was run: as §3
T3 sequence (P25101 whole entry): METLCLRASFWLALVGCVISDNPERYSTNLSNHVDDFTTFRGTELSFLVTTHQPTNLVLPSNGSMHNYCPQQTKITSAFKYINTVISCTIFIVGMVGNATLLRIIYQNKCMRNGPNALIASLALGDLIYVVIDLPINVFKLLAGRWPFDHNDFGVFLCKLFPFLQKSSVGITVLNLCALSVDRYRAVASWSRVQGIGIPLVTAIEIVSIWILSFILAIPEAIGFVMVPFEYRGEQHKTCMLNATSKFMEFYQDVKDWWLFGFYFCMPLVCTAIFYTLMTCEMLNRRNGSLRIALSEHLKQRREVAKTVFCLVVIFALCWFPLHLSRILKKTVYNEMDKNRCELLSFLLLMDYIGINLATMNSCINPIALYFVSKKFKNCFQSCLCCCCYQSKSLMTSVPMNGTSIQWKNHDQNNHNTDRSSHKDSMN

[10] = Compound was evaluated for half life period when administered intravenously; type: ADME, organism-based; settings: in vivo, iv; how it was run: as §4

IC50 (Endothelin-1 receptor [1]): 0.11 nM
SMILES: CCCCN(CCCC)C(=O)CN1C[C@H](c2ccc3c(c2)OCO3)[C@@H](C(=O)O)[C@@H]1c1ccc(OC)c(OC)c1

IC50 (Endothelin-1 receptor [1]): 1.2 nM
SMILES: CCCCN(CCCC)C(=O)CN1C[C@H](c2ccc3c(c2)OCC3)[C@@H](C(=O)O)[C@@H]1c1ccc(OC)cc1

IC50 (Endothelin-1 receptor [1]): 0.85 nM
SMILES: CCCCN(CCCC)C(=O)CN1C[C@H](c2ccc3c(c2)OCCO3)[C@@H](C(=O)O)[C@@H]1c1ccc(OC)cc1

IC50 (Endothelin-1 receptor [1]): 0.17 nM
SMILES: CCCCN(CCCC)C(=O)CN1C[C@H](c2ccc3c(c2)OCO3)[C@@H](C(=O)O)[C@@H]1c1ccc(CC)cc1

IC50 (Endothelin-1 receptor [1]): 1.06 nM
SMILES: CCCCN(CCCC)C(=O)CN1C[C@H](c2ccc3c(c2)OCO3)[C@@H](C(=O)O)[C@@H]1c1ccc(CCC)cc1

IC50 (Endothelin-1 receptor [1]): 5.2 nM
SMILES: CCCCN(CCCC)C(=O)CN1C[C@H](c2ccc3c(c2)OCCO3)[C@@H](C(=O)O)[C@@H]1c1ccc(CC)cc1

IC50 (Endothelin-1 receptor [1]): 3.28 nM
SMILES: CCCCN(CCCC)C(=O)CN1C[C@H](c2ccc3c(c2)OCO3)[C@@H](C(=O)O)[C@@H]1c1ccc(C(F)(F)F)cc1

AUC [2]: 7360 ng·h/mL
Cmax ([3]; read-out: Cmax): 3440 ng/mL
bioavailability ([4]; read-out: Bioavailability): 60.2%
half-life [5]: 6.2 h
SMILES: CCCCN(CCCC)C(=O)CN1C[C@H](c2ccc3c(c2)OCO3)[C@@H](C(=O)O)[C@@H]1c1ccc(OC)cc1

IC50 [6]: 950 nM
SMILES: CCCCN(CCCC)C(=O)CN1C[C@H](c2ccc3c(c2)OCCO3)[C@@H](C(=O)O)[C@@H]1c1ccc(CC)c(F)c1

AUC [2]: 3270 ng·h/mL
bioavailability [7]: 47.7%
SMILES: CCCCN(CCCC)C(=O)CN1C[C@H](c2cc(OC)c3c(c2)OCO3)[C@@H](C(=O)O)[C@@H]1CC(C)(C)CCC [ABT-546]

IC50 (Endothelin-1 receptor [1]): 0.92 nM
SMILES: CCCCN(CCCC)C(=O)CN1C[C@H](c2ccc3c(c2)CCO3)[C@@H](C(=O)O)[C@@H]1c1ccc(CC)cc1

IC50 (Endothelin-1 receptor [1]): 0.48 nM
SMILES: CCCCN(CCCC)C(=O)CN1C[C@H](c2ccc3occc3c2)[C@@H](C(=O)O)[C@@H]1c1ccc(OC)cc1

half-life [8]: 2.1 h
Ki (Endothelin-1 receptor [9]): 0.039 nM
AUC [2]: 12500 ng·h/mL
IC50 [6]: 6200 nM
Cmax [3]: 1840 ng/mL
bioavailability [4]: 71.7%
T1/2 [5]: 4.7 h
SMILES: CCCCN(CCCC)C(=O)CN1C[C@H](c2ccc3c(c2)CCO3)[C@@H](C(=O)O)[C@@H]1c1ccc(C)c(F)c1 (stereo in doubt; 8a)

IC50 (Endothelin-1 receptor [1]): 1.38 nM
SMILES: CCCCN(CCCC)C(=O)CN1C[C@H](c2ccc3c(c2)OCO3)[C@@H](C(=O)O)[C@@H]1c1ccc(F)c(F)c1

IC50 (Endothelin-1 receptor [1]): 0.12 nM
SMILES: CCCCN(CCCC)C(=O)CN1C[C@H](c2ccc3c(c2)OCO3)[C@@H](C(=O)O)[C@@H]1c1ccc(C)cc1

IC50 (Endothelin-1 receptor [1]): 0.07 nM
SMILES: CCCCN(CCCC)C(=O)CN1C[C@H](c2ccc3c(c2)OCO3)[C@@H](C(=O)O)[C@@H]1c1ccc(OC)c(F)c1

IC50 [6]: 3050 nM
SMILES: CCCCN(CCCC)C(=O)CN1C[C@H](c2ccc3c(c2)CCO3)[C@@H](C(=O)O)[C@@H]1c1ccc(CC)c(F)c1

IC50 (Endothelin-1 receptor [1]): 0.78 nM
SMILES: CCCCN(CCCC)C(=O)CN1C[C@H](c2ccc3c(c2)CCO3)[C@@H](C(=O)O)[C@@H]1c1ccc(C)cc1

half-life [10]: 4.7 h
AUC [2]: 9400 ng·h/mL
IC50 [6]: 4400 nM
Cmax ([3]; read-out: Cmax): 930 ng/mL
bioavailability ([4]; read-out: Bioavailability): 65.6%
half-life [5]: 5.8 h
SMILES: CCCCN(CCCC)C(=O)CN1C[C@H](c2ccc3c(c2)CCO3)[C@@H](C(=O)O)[C@@H]1c1ccc(C)c(F)c1 (stereo in doubt; 8)
